The test system of one experiment is MCF-10A. The experiment is described as follows: Cytotoxicity against human MCF10A cells after 72 hrs by MTT assay. It counts as functional, cell-based. Summed up:
(§1)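 MTT viability assay on human cell lines, with values given as IC50. Lines used: gemcitabine-resistant pancreatic cancer G3K, breast adenocarcinoma MCF-7, its adriamycin-resistant subline MCF-7/Adr, triple-negative breast cancer MDA-MB-231, nontumorigenic breast epithelial MCF10A, non-small-cell lung cancer A549, and promyelocytic leukemia HL-60.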
In general terms: Tetrazolium assays rely on reduction of a dye to a coloured formazan, in cell work by metabolically active cells.

Another experiment concerns MCF7. The experiment is described as follows: Cytotoxicity against human MCF7 cells after 72 hrs by MTT assay. It counts as functional, cell-based. Particulars: MCF7, 72 h. Summed up: as §1
The nature of experiment [1]: Cytotoxicity against human G3K cells after 72 hrs by MTT assay. It counts as functional, cell-based. Summed up: as §1
The subject of another experiment is NCI/ADR-RES. Briefly: Cytotoxicity against human MCF7/ADR cells after 72 hrs by MTT assay. The class given is functional, cell-based. The procedure, abridged: as §1
For another experiment, the system named is Pseudomonas aeruginosa. Briefly: Antimicrobial activity against Pseudomonas aeruginosa ATCC 10145 at 1 ug after 24 hrs by paper disc agar diffusion method. The class given is functional, organism-based. For orientation: A growth-free zone around the sample is the usual read-out of agar diffusion tests.
The next experiment deals with Candida albicans. The experiment is described as follows: Antimicrobial activity against Candida albicans ATCC 10231 at 1 ug after 24 hrs by paper disc agar diffusion method. The class given is functional, organism-based.
The test system of the next experiment is Bacillus subtilis. Briefly: Antimicrobial activity against Bacillus subtilis ATCC 6051 at 1 ug after 24 hrs by paper disc agar diffusion method. It counts as functional, organism-based.
For another experiment, the system named is MDA-MB-231. The experiment is described as follows: Cytotoxicity against human MDA-MB-231 cells after 72 hrs by MTT assay. The class given is functional, cell-based. Particulars: MDA-MB-231, 72 h.
The next experiment has as its system Klebsiella aerogenes. The experiment is described as follows: Antimicrobial activity against Enterobacter aerogenes ATCC 13048 at 1 ug after 24 hrs by paper disc agar diffusion method. The class given is functional, organism-based.
The next experiment concerns Escherichia coli. The experiment is described as follows: Antimicrobial activity against Escherichia coli ATCC 11775 at 1 ug after 24 hrs by paper disc agar diffusion method. It counts as functional, organism-based. Particulars: DSM 30083 = JCM 1649 = ATCC 11775.
The subject of the next experiment is A549. The experiment is described as follows: Cytotoxicity against human A549 cells after 72 hrs by MTT assay. Particulars: A549, 72 h. It counts as functional, cell-based. Summed up: as §1
The test system of another experiment is HL-60. The experiment is described as follows: Cytotoxicity against human HL60 cells after 72 hrs by MTT assay. It counts as functional, cell-based. Particulars: HL-60, 72 h. Summed up: as §1

Counter-ions that a name gives are not always drawn. Calls of active or inactive are those of the source. The calls are words filed in the database; no cut-off is given here.

In ChEMBL document CHEMBL4130606, “Ophiobolins from the Mangrove Fungus Aspergillus ustus” (J Nat Prod, 2018) one finds IC50 and Activity data, which are given here for 18 compounds.

In general, IC50 refers to the midpoint of a concentration-inhibition curve.

As to `COc1cccc2c1C(=O)c1c(O)c3c(c(O)c1C2=O)C[C@@](O)(C(=O)CO)C[C@@H]3O[C@H]1C[C@H](N)[C@H](O)[C@H](C)O1` [DOXORUBICIN HYDROCHLORIDE], the IC50 was found to be 0.2 µM with MCF-10A, 0.1 µM in the experiment with MCF7, 45 µM in experiment [1] and 2.9 µM in the experiment on NCI/ADR-RES.

Turning to `CO[C@@H]1O[C@]2(OC)C[C@@](C)(O)[C@H]3C[C@@]4(C)CC[C@H]([C@@H](C)/C=C\C=C(C)C)[C@@H]4C/C=C/1[C@@H]32`, the IC50 in the experiment on MCF-10A is greater than 40 µM; in the experiment with MCF7, 13.2 µM; in the experiment on MDA-MB-231, 18.5 µM; in [1], 19.1 µM; in the experiment with NCI/ADR-RES, 5.4 µM. Also, the result in the experiment on Pseudomonas aeruginosa, in the experiment on Candida albicans, with Bacillus subtilis, with Klebsiella aerogenes and with Escherichia coli was inactive.

As for `CO[C@H]1O[C@]2(OC)C[C@@](C)(O)[C@H]3C[C@@]4(C)CC[C@H]([C@@H](C)/C=C\C=C(C)C)[C@@H]4C/C=C/1[C@@H]32`, the IC50 is greater than 40 µM in the experiment on MCF-10A; 9.4 µM in the experiment with MCF7; 21.4 µM in the experiment with MDA-MB-231; greater than 20 µM in experiment [1]; 7.9 µM in the experiment on NCI/ADR-RES. For the same compound, the result with Pseudomonas aeruginosa, in the experiment on Candida albicans, with Bacillus subtilis, with Klebsiella aerogenes and in the experiment with Escherichia coli was inactive.

With `CC(C)=C/C=C\[C@H](C)[C@H]1CC[C@]2(C)C[C@H]3[C@H](C(=O)C[C@@]3(C)O)/C(C)=C\C[C@@H]12`, the values for the concentration for half-maximal inhibition (IC50) in the experiment with A549 and in the experiment with HL-60 were 15.1 µM and 7 µM, respectively.

As to `CC(C)=C/C=C\[C@H](C)[C@H]1CC[C@]2(C)C[C@H]3[C@@H]4/C(=C\C[C@@H]12)C(=O)O[C@]4(O)C[C@@]3(C)O`, the IC50 in the experiment with MCF7 is greater than 40 µM; in the experiment on MDA-MB-231, greater than 40 µM; in experiment [1], greater than 20 µM; with NCI/ADR-RES it was greater than 40 µM. The outcome in the experiment with Pseudomonas aeruginosa, in the experiment with Candida albicans, in the experiment on Bacillus subtilis, in the experiment on Klebsiella aerogenes and with Escherichia coli was inactive.

For `CC(C)=C/C=C\[C@H](C)[C@H]1CC[C@]2(C)C[C@@H]3C(C)=CC(=O)[C@H]3/C(CO)=C\C[C@@H]12`, the IC50 was greater than 40 µM with MCF7; greater than 50 µM with A549; greater than 20 µM in the experiment with MDA-MB-231; 1.9 µM in experiment [1]; greater than 40 µM in the experiment with NCI/ADR-RES; greater than 50 µM in the experiment on HL-60. Also, the outcome with Pseudomonas aeruginosa, in the experiment with Candida albicans, in the experiment on Bacillus subtilis, in the experiment on Klebsiella aerogenes and with Escherichia coli was inactive.

Turning to `CC(C)=C/C=C\[C@H](C)[C@H]1CC[C@]2(C)C[C@H]3[C@H](C(=O)C[C@@]3(C)O)/C(C=O)=C\C[C@@H]12`, the IC50 in the experiment on MCF-10A is 8.4 µM; in the experiment on MCF7 it was 5.1 µM; in the experiment with MDA-MB-231 it was 5.9 µM; in experiment [1] it was greater than 20 µM; in the experiment on NCI/ADR-RES it was 4.1 µM.

Turning to `CC(C)=C/C=C\[C@H](C)[C@H]1CC[C@]2(C)C[C@H]3[C@@H]4/C(=C\C[C@@H]12)CO[C@@H]4C[C@@]3(C)O`, the IC50 with MCF7 is greater than 40 µM; in the experiment on MDA-MB-231, greater than 40 µM; in experiment [1], greater than 20 µM; in the experiment on NCI/ADR-RES, greater than 40 µM.

In the case of `CO[C@@H]1O[C@@]2(OC)C[C@@](C)(O)[C@H]3C[C@@]4(C)CC[C@H]([C@@H](C)/C=C\C=C(C)C)[C@@H]4C/C=C/1[C@H]32`, the result in the experiment on Pseudomonas aeruginosa, with Candida albicans, in the experiment on Bacillus subtilis, in the experiment on Klebsiella aerogenes and with Escherichia coli was inactive. For the same compound, the IC50 in the experiment on A549 came out at 0.6 µM; with HL-60, 0.8 µM.

`CC(C)=C/C=C\[C@H](C)[C@H]1CC[C@]2(C)CC3=C(C(=O)C[C@H]3C)/C(C=O)=C\C[C@@H]12`: the IC50 with MCF7 was greater than 40 µM; with MDA-MB-231, 39.8 µM; in [1] it was greater than 20 µM; in the experiment on NCI/ADR-RES, greater than 40 µM.

As to `CO[C@H]1C[C@H]2[C@@H]([C@@H](C)/C=C\C=C(C)C)CC[C@]2(C)C[C@H]2[C@H]3C1=CO[C@H]3C[C@@]2(C)O`, the IC50 in the experiment on MCF7 is greater than 40 µM; in the experiment with MDA-MB-231, greater than 40 µM; in experiment [1], greater than 20 µM; in the experiment on NCI/ADR-RES it was greater than 40 µM.

Turning to `CC(C)=C/C=C\[C@H](C)[C@H]1CC[C@]2(C)C[C@@H]3C(C)=CC(=O)[C@H]3/C(C=O)=C\C[C@@H]12`, the IC50 with MCF-10A is greater than 40 µM; with MCF7 it was 15.4 µM; in the experiment on MDA-MB-231 it was 11.6 µM; in experiment [1] it was 16.8 µM; in the experiment with NCI/ADR-RES, 35.4 µM. Moreover, the result in the experiment on Pseudomonas aeruginosa, in the experiment with Candida albicans, in the experiment on Bacillus subtilis, in the experiment with Klebsiella aerogenes and in the experiment on Escherichia coli was inactive.

With `CC(C)=C/C=C\[C@H](C)[C@H]1CC[C@]2(C)C[C@@H]3C(C)=CC(=O)[C@@H]3/C(C=O)=C\C[C@@H]12`, the concentration for half-maximal inhibition (IC50) with MCF-10A is greater than 40 µM; with MCF7, 22.9 µM; in the experiment on MDA-MB-231 it was 14.1 µM; in experiment [1], 9.5 µM; with NCI/ADR-RES, 34.6 µM.

For the compound `CC1=CC(=O)[C@H]2/C(C=O)=C\C[C@H]3[C@@H]([C@@H](C)/C=C\[C@@H](O)C(C)(C)O)CC[C@]3(C)C[C@H]12`, the IC50 with A549 was found to be 33.8 µM; with HL-60 it was 7.2 µM.

On to `CC(C)=C/C=C\[C@H](C)[C@H]1CC[C@]2(C)C[C@H]3[C@@H](C(=O)C[C@@]3(C)O)/C(C=O)=C\C[C@@H]12`, for which the IC50 in the experiment on MCF-10A was greater than 40 µM; in the experiment on MCF7, 12.8 µM; with MDA-MB-231, 4.1 µM; in experiment [1], 6.8 µM; with NCI/ADR-RES, 26.1 µM. Also, the outcome in the experiment on Pseudomonas aeruginosa, in the experiment with Candida albicans, in the experiment on Bacillus subtilis, in the experiment with Klebsiella aerogenes and with Escherichia coli was inactive.

Consider `CC(C)=C/C=C\[C@H](C)[C@H]1CC[C@]2(C)CC3=C(C(=O)C[C@H]3C)/C(CO)=C\C[C@@H]12`, for which the IC50 with MCF7 was greater than 40 µM; with MDA-MB-231 it was greater than 40 µM; in experiment [1], greater than 20 µM; in the experiment with NCI/ADR-RES it was greater than 40 µM.

For `CO[C@H]1O[C@@]2(OC)C[C@@](C)(O)[C@H]3C[C@@]4(C)CC[C@H]([C@@H](C)/C=C\C=C(C)C)[C@@H]4C/C=C/1[C@H]32` [OPHIOBOLIN O], the outcome in the experiment with Pseudomonas aeruginosa, in the experiment on Candida albicans, in the experiment on Bacillus subtilis, in the experiment with Klebsiella aerogenes and in the experiment with Escherichia coli was inactive. In addition, the IC50 was found to be 2.4 µM in the experiment with A549 and 1.7 µM with HL-60.

For `CC(C)=C/C=C\[C@H](C)[C@H]1CC[C@]2(C)C[C@H]3[C@H]4/C(=C\C[C@@H]12)C(=O)O[C@H]4C[C@@]3(C)O`, the IC50 was greater than 40 µM with MCF7; greater than 50 µM in the experiment on A549; greater than 40 µM with MDA-MB-231; greater than 20 µM in experiment [1]; greater than 40 µM in the experiment with NCI/ADR-RES; greater than 50 µM with HL-60. Also, the outcome in the experiment on Pseudomonas aeruginosa, in the experiment on Candida albicans, in the experiment with Bacillus subtilis, in the experiment on Klebsiella aerogenes and in the experiment with Escherichia coli was inactive.
